From ChEMBL document CHEMBL3046220, “Bioactive saponin from tea seed pomace with inhibitory effects against Rhizoctonia solani” (J Agric Food Chem, 2010)

Assays:
[1] = test system: Rhizoctonia solani; assay: Antifungal activity against Rhizoctonia solani AG-4 assessed as inhibition of colony size at 125 ppm at 27 degC measured after 48 hr; format: functional; details: AG-4, 48 h
Outline: (§1)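 R. solani AG-4 RST-04 was kept on PDA slants. Samples were dissolved in distilled water, with distilled water as the control. Growth was on PDA plates at 27 °C for 48 h. Colony size was measured as mean ± SE (n = 8). Inhibition % = [(control colony size − treatment colony size)/control colony size] × 100. Groups were compared by Duncan's multiple-range test (p = 0.05).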

[2] = test system: Rhizoctonia solani; assay: Antifungal activity against Rhizoctonia solani AG-4 assessed as inhibition of mycelial growth at 27 degC measured after 48 hr; format: functional, organism-based
[3] = test system: Rhizoctonia solani; assay: Antifungal activity against Rhizoctonia solani AG-4 assessed as inhibition of colony size at 30 ppm at 27 degC measured after 48 hr; format: functional; details: AG-4, 48 h; outline: as §1
[4] = test system: Rhizoctonia solani; assay: Antifungal activity against Rhizoctonia solani AG-4 assessed as inhibition of colony size at 60 ppm at 27 degC measured after 48 hr; format: functional; details: AG-4, 48 h; outline: as §1
[5] = test system: Rhizoctonia solani; assay: Antifungal activity against Rhizoctonia solani AG-4 assessed as inhibition of colony size at 100 ppm at 27 degC measured after 48 hr; format: functional; details: AG-4, 48 h; outline: as §1
[6] = test system: Rhizoctonia solani; assay: Antifungal activity against Rhizoctonia solani AG-4 assessed as inhibition of colony size at 10 ppm at 27 degC measured after 48 hr; format: functional; details: AG-4, 48 h; outline: as §1
[7] = test system: Rhizoctonia solani; assay: Antifungal activity against Rhizoctonia solani AG-4 assessed as inhibition of colony size at 2.5 ppm at 27 degC measured after 48 hr; format: functional; details: AG-4, 48 h
Outline: (§2)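 R. solani AG-4 RST-04 was grown on potato dextrose agar plates at 27 °C for 48 h, with the reference fungicide tested across 0.25-250 ppm. Samples were dissolved in distilled water, and plates given distilled water alone served as control. Colony size was read as the mean of n = 8. Inhibition (%) = [(control colony size − treated colony size)/control colony size] × 100.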

[8] = test system: Rhizoctonia solani; assay: Antifungal activity against Rhizoctonia solani AG-4 assessed as inhibition of colony size at 25 ppm at 27 degC measured after 48 hr; format: functional; details: AG-4, 48 h; outline: as §2
[9] = test system: Rhizoctonia solani; assay: Antifungal activity against Rhizoctonia solani AG-4 assessed as inhibition of colony size at 0.25 ppm at 27 degC measured after 48 hr; format: functional; details: AG-4, 48 h; outline: as §2
[10] = test system: Rhizoctonia solani; assay: Antifungal activity against Rhizoctonia solani AG-4 assessed as inhibition of colony size at 250 ppm at 27 degC measured after 48 hr; format: functional; details: AG-4, 48 h; outline: as §2

| SMILES | inhibition at 125 ppm [1] | IC50 [2] | inhibition at 30 ppm [3] | inhibition at 60 ppm [4] | inhibition at 100 ppm [5] | inhibition at 10 ppm [6] | inhibition at 2.5 ppm [7] | inhibition at 25 ppm [8] | inhibition at 0.25 ppm [9] | inhibition at 250 ppm [10] |
| --- | --- | --- | --- | --- | --- | --- | --- | --- | --- | --- |
| C[C@@H]1O[C@@H](OC[C@H]2O[C@@H](Oc3c(-c4ccc(O)cc4)oc4cc(O)cc(O)c4c3=O)[C@H](O[C@@H]3O[C@H](CO)[C@H](O)[C@H](O)[C@H]3O)[C@@H](O)[C@@H]2O)[C@H](O)[C@H](O)[C@H]1O [CAMELLIASIDE A] | -14.7% | > 125 ppm | – | – | – | – | – | – | – | – |
| C/C=C(/C)C(=O)O[C@H]1CC(C)(C)C[C@H]2C3=CC[C@@H]4[C@@]5(C)CC[C@H](O[C@@H]6O[C@H](C(=O)O)[C@@H](O)[C@H](O[C@@H]7OC[C@H](O)[C@H](O)[C@H]7O[C@@H]7O[C@H](CO)[C@@H](O)[C@H](O)[C@H]7O)[C@H]6O[C@@H]6O[C@H](CO)[C@H](O)[C@H](O)[C@H]6O)[C@@](C)(C=O)[C@@H]5CC[C@@]4(C)[C@]3(C)C[C@@H](O)[C@@]12CO [CAMELLIASAPONIN B1] | – | 55.7 ppm | 46.8% | 56.5% | 63.4% | 6.43% | – | – | – | – |
| C[C@@H]1O[C@@H](OC[C@H]2O[C@@H](Oc3c(-c4ccc(O)cc4)oc4cc(O)cc(O)c4c3=O)[C@H](O[C@@H]3OC[C@@H](O)[C@H](O)[C@H]3O)[C@@H](O)[C@@H]2O)[C@H](O)[C@H](O)[C@H]1O [CAMELLIASIDE B] | -14.5% | > 125 ppm | – | – | – | – | – | – | – | – |
| O=C(Nc1ccccc1)N(Cc1ccc(Cl)cc1)C1CCCC1 [PENCYCURON] | – | < 0.25 ppm | – | – | – | – | 73.6% | 83.9% | 66.6% | 81.9% |
